{"source": "ChEMBL document CHEMBL1122815", "about": "“Synthesis and hypoglycemic activity of N-alkylated hydrazonopropionic acids” (J Med Chem, 1985)"}
{"tested_on": "Cavia porcellus", "experiment": "Hypoglycemic activity was given as differences between the mean changes in blood glucose concentration in control group and the treated group after a dose of 50 mg/kg, ip", "assay_type": "functional", "conditions": "route intraperitoneal", "method_in_brief": "(§1)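 Guinea pigs fasted from about 20 h before and throughout the study, with free access to water; six animals per dose group. Compound was given ip as a neutral solution, and a parallel control group received physiological NaCl ip. Ear-vein blood (10 μL) was taken before dosing and then hourly to 6 h. Glucose was measured by hexokinase on the hemolysate. The effect was calculated as the % difference of the lowest glucose relative to the initial value. U-test, p ≤ 0.05.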", "units": {"Decrease in blood glucose": "%"}}
{"smiles": "C/C(=N\\NC/C=C/c1cccc(Cl)c1)C(=O)O", "Decrease in blood glucose": 6}
{"smiles": "C/C(=N\\NCC(C)Cc1ccccc1)C(=O)O", "note": "(centres undefined)", "Decrease in blood glucose": 22}
{"smiles": "C/C(=N\\NCCCc1ccccc1)C(=O)[O-].[Na+]", "Decrease in blood glucose": 23}
{"smiles": "C/C(=N\\NCCc1ccccc1)C(N)=O", "Decrease in blood glucose": 15}
{"smiles": "C/C(=N\\NCCc1ccccc1C)C(=O)O", "Decrease in blood glucose": 14}
{"smiles": "C/C(=N\\NCCc1cccc(C(F)(F)F)c1)C(=O)O", "Decrease in blood glucose": 13}
{"smiles": "C/C(=N\\NC(C)Cc1ccccc1)C(=O)[O-].[Na+]", "note": "(centres undefined)", "Decrease in blood glucose": 14}
{"smiles": "C/C(=N\\NCC(C)c1ccccc1)C(=O)[O-].[Na+]", "note": "(centres undefined)", "Decrease in blood glucose": 15}
{"tested_on": "Cavia porcellus", "experiment": "Hypoglycemic activity was given as differences between the mean changes in blood glucose concentration in control group and the treated group after a dose of 25 mg/kg, ip", "assay_type": "functional", "conditions": "route intraperitoneal", "method_in_brief": "as §1", "units": {"Decrease in blood glucose": "%"}}
{"smiles": "C/C(=N\\NCCc1ccccc1)C(=O)O", "Decrease in blood glucose": 40}
{"smiles": "C/C(=N\\NC/C=C/c1ccc(Cl)cc1)C(=O)O", "Decrease in blood glucose": 9}
{"smiles": "C/C(=N\\NCCCC1CCCC1)C(=O)O", "Decrease in blood glucose": 68}
{"smiles": "C/C(=N\\NC/C=C/c1cccc(Cl)c1)C(=O)O", "Decrease in blood glucose": 14}
{"smiles": "C/C(=N\\NCCc1ccc(F)cc1)C(=O)O", "Decrease in blood glucose": 21}
{"smiles": "CCC/C=C/CN/N=C(\\C)C(=O)O", "Decrease in blood glucose": 43}
{"smiles": "C/C(=N\\NC/C=C/c1ccccc1)C(=O)[O-].[Na+]", "Decrease in blood glucose": 15}
{"smiles": "C/C(=N\\NCCOc1ccccc1)C(=O)O", "Decrease in blood glucose": 22}
{"smiles": "CC/C=C/CCN/N=C(\\C)C(=O)O", "Decrease in blood glucose": 82}
{"smiles": "C/C(=N\\NCCCCc1ccccc1)C(=O)[O-].[Na+]", "Decrease in blood glucose": 34}
{"smiles": "CCCCCCCCN/N=C(\\C)C(=O)O", "Decrease in blood glucose": 69}
{"smiles": "C/C(=N\\NC/C=C/c1cccc(C)c1)C(=O)O", "Decrease in blood glucose": 22}
{"smiles": "C/C(=N\\NCc1ccccc1)C(=O)O", "Decrease in blood glucose": 7}
{"smiles": "CCCN/N=C(\\C)C(=O)O", "Decrease in blood glucose": 24}
{"smiles": "CCCCCCCN/N=C(\\C)C(=O)O", "Decrease in blood glucose": 70}
{"smiles": "COc1ccc(CCN/N=C(\\C)C(=O)O)cc1", "Decrease in blood glucose": 7}
{"smiles": "C/C(=N\\NCCc1ccc(Cl)cc1)C(=O)O", "Decrease in blood glucose": 11}
{"smiles": "C/C(=N\\NCCc1ccc(C)cc1)C(=O)O", "Decrease in blood glucose": 8}
{"smiles": "CCC(C)CCCN/N=C(\\C)C(=O)O", "note": "(centres undefined)", "Decrease in blood glucose": 41}
{"smiles": "C/C(=N\\NCC/C=C/c1ccccc1)C(=O)O", "Decrease in blood glucose": 15}
{"smiles": "CCCCN/N=C(\\C)C(=O)O", "Decrease in blood glucose": 41}
{"smiles": "CCCOCCCCN/N=C(\\C)C(=O)O", "Decrease in blood glucose": 22}
{"smiles": "C/C(=C\\CN/N=C(\\C)C(=O)O)c1ccccc1", "Decrease in blood glucose": 20}
{"smiles": "C=CCCCCN/N=C(\\C)C(=O)[O-].[Na+]", "Decrease in blood glucose": 60}
{"smiles": "COCCCCCCN/N=C(\\C)C(=O)O", "Decrease in blood glucose": 22}
{"smiles": "CCCCCCN/N=C(\\C)C(=O)O", "Decrease in blood glucose": 72}
{"smiles": "CCCCCN/N=C(\\C)C(=O)[O-].[Na+]", "Decrease in blood glucose": 45}
{"smiles": "C/C(=N\\NCCCC1CCCCC1)C(=O)[O-].[Na+]", "Decrease in blood glucose": 13}
{"smiles": "CCOC(=O)/C(C)=N/NCCc1ccccc1", "Decrease in blood glucose": 14}
{"smiles": "CCCCCC(C)N/N=C(\\C)C(=O)O", "note": "(centres undefined)", "Decrease in blood glucose": 45}
{"smiles": "C/C(=N\\NCCC1CCCCC1)C(=O)O", "Decrease in blood glucose": 48}
{"smiles": "C/C(=N\\NCCc1cccc(C)c1)C(=O)[O-].[Na+]", "Decrease in blood glucose": 24}
{"smiles": "N=C(N)NC(=N)NCCc1ccccc1", "note": "[PHENFORMIN]", "Decrease in blood glucose": 70}
{"tested_on": "not listed separately", "experiment": "Lethal dose on oral administration to rats was determined", "assay_type": "toxicity, organism-based", "conditions": "rat, in vivo", "units": {"LD50": "mg/kg"}}
{"smiles": "C/C(=N\\NCCC1CCCCC1)C(=O)O", "LD50": 520}
{"smiles": "C/C(=C/c1ccccc1)CN/N=C(\\C)C(=O)O", "LD50": 680}
{"tested_on": "Cavia porcellus", "experiment": "Hypoglycemic activity at a dose of 20 mg/kg administered intraperitoneally", "assay_type": "functional", "conditions": "dose 50 mg/kg; route intraperitoneal; in the assay text read “50 mg/kg” for “20 mg/kg”", "method_in_brief": "as §1", "units": {"Decrease in blood glucose": "%"}}
{"smiles": "CCCCCCCCCN/N=C(\\C)C(=O)O", "Decrease in blood glucose": 25}
